Assays:
[1] = Partition coefficient, log P at pH 7.4; type: physicochemical; settings: octanol/water
Procedure, shortened: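 Radioiodinated tracer shaken 3 min at room temperature in 1-octanol and 0.1 M phosphate buffer pH 7.4, centrifuged 5 min. Equal aliquots of each layer counted; ratio of octanol to buffer counts, with octanol layer repartitioned until values were consistent. Triplicate, repeated three times; mean (SD) of three experiments.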

Blood [2] = assay: Biodistribution in ddY mouse blood at 2 uCi, iv after 2 mins; type: ADME, organism-based; settings: in vivo
Procedure, shortened: (§1)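 Normal mice given the 125I-labelled flavone intravenously; killed at each time point postinjection, organs removed, weighed and counted in a γ counter. Radioactivity expressed as % injected dose per gram tissue; mean (SD) of three to five animals per interval.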

Liver [3] = assay: Biodistribution in ddY mouse liver at 2 uCi, iv after 2 mins; type: ADME, organism-based; settings: in vivo; procedure, shortened: as §1
Kidney [4] = assay: Biodistribution in ddY mouse kidney at 2 uCi, iv after 2 mins; type: ADME, organism-based; settings: in vivo; procedure, shortened: as §1
Intestine [5] = assay: Biodistribution in ddY mouse intestine at 2 uCi, iv after 2 mins; type: ADME, organism-based; settings: in vivo; procedure, shortened: as §1
Spleen [6] = assay: Biodistribution in ddY mouse spleen at 2 uCi, iv after 2 mins; type: ADME, organism-based; settings: in vivo; procedure, shortened: as §1
Heart [7] = assay: Biodistribution in ddY mouse heart at 2 uCi, iv after 2 mins; type: ADME, organism-based; settings: in vivo; procedure, shortened: as §1
Stomach [8] = assay: Biodistribution per organ in ddY mouse stomach at 2 uCi, iv after 2 mins; type: ADME, organism-based; settings: in vivo
Procedure, shortened: (§2)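 Normal mice injected intravenously with the 125I-labelled flavone; killed at each time point, stomach removed and counted in a γ counter. Value given as % injected dose per whole organ; mean (SD) of three to five animals per interval.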

Brain [9] = assay: Biodistribution in ddY mouse brain at 2 uCi, iv after 2 mins; type: ADME, organism-based; settings: in vivo; procedure, shortened: as §1
Blood [10] = assay: Biodistribution in ddY mouse blood at 2 uCi, iv after 10 mins; type: ADME, organism-based; settings: in vivo; procedure, shortened: as §1
Blood [11] = assay: Biodistribution in ddY mouse blood at 2 uCi, iv after 30 mins; type: ADME, organism-based; settings: in vivo, 0.5 h; procedure, shortened: as §1
Blood [12] = assay: Biodistribution in ddY mouse blood at 2 uCi, iv after 60 mins; type: ADME, organism-based; settings: in vivo, 1 h; procedure, shortened: as §1
Liver [13] = assay: Biodistribution in ddY mouse liver at 2 uCi, iv after 10 mins; type: ADME, organism-based; settings: in vivo; procedure, shortened: as §1
Liver [14] = assay: Biodistribution in ddY mouse liver at 2 uCi, iv after 30 mins; type: ADME, organism-based; settings: in vivo, 0.5 h; procedure, shortened: as §1
Liver [15] = assay: Biodistribution in ddY mouse liver at 2 uCi, iv after 60 mins; type: ADME, organism-based; settings: in vivo, 1 h; procedure, shortened: as §1
Kidney [16] = assay: Biodistribution in ddY mouse kidney at 2 uCi, iv after 10 mins; type: ADME, organism-based; settings: in vivo; procedure, shortened: as §1
Kidney [17] = assay: Biodistribution in ddY mouse kidney at 2 uCi, iv after 30 mins; type: ADME, organism-based; settings: in vivo, 0.5 h; procedure, shortened: as §1
Kidney [18] = assay: Biodistribution in ddY mouse kidney at 2 uCi, iv after 60 mins; type: ADME, organism-based; settings: in vivo, 1 h; procedure, shortened: as §1
Intestine [19] = assay: Biodistribution in ddY mouse intestine at 2 uCi, iv after 10 mins; type: ADME, organism-based; settings: in vivo; procedure, shortened: as §1
Intestine [20] = assay: Biodistribution in ddY mouse intestine at 2 uCi, iv after 30 mins; type: ADME, organism-based; settings: in vivo, 0.5 h; procedure, shortened: as §1
Intestine [21] = assay: Biodistribution in ddY mouse intestine at 2 uCi, iv after 60 mins; type: ADME, organism-based; settings: in vivo, 1 h; procedure, shortened: as §1
Spleen [22] = assay: Biodistribution in ddY mouse spleen at 2 uCi, iv after 10 mins; type: ADME, organism-based; settings: in vivo; procedure, shortened: as §1
Spleen [23] = assay: Biodistribution in ddY mouse spleen at 2 uCi, iv after 30 mins; type: ADME, organism-based; settings: in vivo, 0.5 h; procedure, shortened: as §1
Spleen [24] = assay: Biodistribution in ddY mouse spleen at 2 uCi, iv after 60 mins; type: ADME, organism-based; settings: in vivo, 1 h; procedure, shortened: as §1
Heart [25] = assay: Biodistribution in ddY mouse heart at 2 uCi, iv after 10 mins; type: ADME, organism-based; settings: in vivo; procedure, shortened: as §1
Heart [26] = assay: Biodistribution in ddY mouse heart at 2 uCi, iv after 30 mins; type: ADME, organism-based; settings: in vivo, 0.5 h; procedure, shortened: as §1
Heart [27] = assay: Biodistribution in ddY mouse heart at 2 uCi, iv after 60 mins; type: ADME, organism-based; settings: in vivo, 1 h; procedure, shortened: as §1
Stomach [28] = assay: Biodistribution per organ in ddY mouse stomach at 2 uCi, iv after 10 mins; type: ADME, organism-based; settings: in vivo; procedure, shortened: as §2
Stomach [29] = assay: Biodistribution per organ in ddY mouse stomach at 2 uCi, iv after 30 mins; type: ADME, organism-based; settings: in vivo, 0.5 h; procedure, shortened: as §2
Stomach [30] = assay: Biodistribution per organ in ddY mouse stomach at 2 uCi, iv after 60 mins; type: ADME, organism-based; settings: in vivo, 1 h; procedure, shortened: as §2
Brain [31] = assay: Biodistribution in ddY mouse brain at 2 uCi, iv after 10 mins; type: ADME, organism-based; settings: in vivo; procedure, shortened: as §1
Brain [32] = assay: Biodistribution in ddY mouse brain at 2 uCi, iv after 30 mins; type: ADME, organism-based; settings: in vivo, 0.5 h; procedure, shortened: as §1
Brain [33] = assay: Biodistribution in ddY mouse brain at 2 uCi, iv after 60 mins; type: ADME, organism-based; settings: in vivo, 1 h; procedure, shortened: as §1
[34] = target: T1, Amyloid-beta precursor protein (Homo sapiens, UniProt P05067); assay: Displacement of [125I]6-iodo-4'-dimethyaminofl avone from beta amyloid (1-40) protein aggregates
[35] = target: T1, Amyloid-beta precursor protein; assay: Displacement of [125I]6-iodo-4'-dimethyaminofl avone from beta amyloid (1-42) protein aggregates

T1 sequence (P05067 whole entry): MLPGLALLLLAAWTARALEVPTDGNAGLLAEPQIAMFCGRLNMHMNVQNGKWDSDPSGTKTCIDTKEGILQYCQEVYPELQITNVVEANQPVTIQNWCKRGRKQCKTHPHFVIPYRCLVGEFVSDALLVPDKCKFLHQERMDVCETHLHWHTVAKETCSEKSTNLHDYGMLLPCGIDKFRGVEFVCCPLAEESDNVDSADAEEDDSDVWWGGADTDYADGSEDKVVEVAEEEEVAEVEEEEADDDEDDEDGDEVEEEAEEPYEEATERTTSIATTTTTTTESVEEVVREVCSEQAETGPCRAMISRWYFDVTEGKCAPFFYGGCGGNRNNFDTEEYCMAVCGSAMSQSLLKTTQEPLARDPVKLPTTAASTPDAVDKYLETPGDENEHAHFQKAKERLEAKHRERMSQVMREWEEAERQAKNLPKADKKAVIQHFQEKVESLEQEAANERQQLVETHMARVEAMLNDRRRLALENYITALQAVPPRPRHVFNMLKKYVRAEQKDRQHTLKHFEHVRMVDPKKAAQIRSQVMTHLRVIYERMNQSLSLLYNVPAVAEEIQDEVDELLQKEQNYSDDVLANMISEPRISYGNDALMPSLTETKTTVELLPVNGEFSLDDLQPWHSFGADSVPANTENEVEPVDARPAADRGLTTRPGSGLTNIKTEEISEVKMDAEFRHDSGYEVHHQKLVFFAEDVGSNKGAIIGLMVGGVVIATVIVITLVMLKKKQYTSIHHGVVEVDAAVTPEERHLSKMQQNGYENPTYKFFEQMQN

| Structure (SMILES) | logD [1] | Drug uptake (Blood [2]) [% ID/g] | Drug uptake (Liver [3]) [% ID/g] | Drug uptake (Kidney [4]) [% ID/g] | Drug uptake (Intestine [5]) [% ID/g] | Drug uptake (Spleen [6]) [% ID/g] | Drug uptake (Heart [7]) [% ID/g] | Drug uptake (Stomach [8]) [% ID/organ] | Drug uptake (Brain [9]) [% ID/g] | Drug uptake (Blood [10]) [% ID/g] | Drug uptake (Blood [11]) [% ID/g] | Drug uptake (Blood [12]) [% ID/g] | Drug uptake (Liver [13]) [% ID/g] | Drug uptake (Liver [14]) [% ID/g] | Drug uptake (Liver [15]) [% ID/g] | Drug uptake (Kidney [16]) [% ID/g] | Drug uptake (Kidney [17]) [% ID/g] | Drug uptake (Kidney [18]) [% ID/g] | Drug uptake (Intestine [19]) [% ID/g] | Drug uptake (Intestine [20]) [% ID/g] | also measured |
| --- | --- | --- | --- | --- | --- | --- | --- | --- | --- | --- | --- | --- | --- | --- | --- | --- | --- | --- | --- | --- | --- |
| Nc1c(/N=N/c2ccc(-c3ccc(/N=N/c4cc(S(=O)(=O)O)c5ccccc5c4N)cc3)cc2)cc(S(=O)(=O)O)c2ccccc12 [CONGO RED] |  |  |  |  |  |  |  |  |  |  |  |  |  |  |  |  |  |  |  |  | Ki [34]: > 1 µM; Ki [35]: > 1 µM |
| CN(C)c1ccc(-c2cc(=O)c3cc([125I])ccc3o2)cc1 | 2.69 | 1.87 | 15.41 | 8.33 | 2.24 | 2.72 | 5.63 | 0.73 | 3.22 | 1.07 | 1.2 | 1.15 | 21.85 | 15.71 | 12.4 | 4.31 | 3.4 | 2.32 | 6.56 | 12.97 | Drug uptake (Intestine [21]): 18.64 % ID/g; Drug uptake (Spleen [22]): 1.92 % ID/g; Drug uptake (Spleen [23]): 1.58 % ID/g; Drug uptake (Spleen [24]): 1.18 % ID/g; Drug uptake (Heart [25]): 2.47 % ID/g; Drug uptake (Heart [26]): 1.69 % ID/g; Drug uptake (Heart [27]): 1.07 % ID/g; Drug uptake (Stomach [28]): 0.63 % ID/organ; Drug uptake (Stomach [29]): 1.17 % ID/organ; Drug uptake (Stomach [30]): 1.06 % ID/organ; Drug uptake (Brain [31]): 3.61 % ID/g; Drug uptake (Brain [32]): 1.89 % ID/g; Drug uptake (Brain [33]): 0.99 % ID/g |

Now from value to molecule, other results behind:

| logD [1] | Drug uptake (Blood [2]) [% ID/g] | Drug uptake (Liver [3]) [% ID/g] | Drug uptake (Kidney [4]) [% ID/g] | Drug uptake (Intestine [5]) [% ID/g] | Drug uptake (Spleen [6]) [% ID/g] | Drug uptake (Heart [7]) [% ID/g] | Drug uptake (Stomach [8]) [% ID/organ] | Drug uptake (Brain [9]) [% ID/g] | Drug uptake (Blood [10]) [% ID/g] | Drug uptake (Blood [11]) [% ID/g] | Drug uptake (Blood [12]) [% ID/g] | Drug uptake (Liver [13]) [% ID/g] | Drug uptake (Liver [14]) [% ID/g] | Drug uptake (Liver [15]) [% ID/g] | Drug uptake (Kidney [16]) [% ID/g] | Drug uptake (Kidney [17]) [% ID/g] | Drug uptake (Kidney [18]) [% ID/g] | Drug uptake (Intestine [19]) [% ID/g] | Drug uptake (Intestine [20]) [% ID/g] | Structure (SMILES) | also measured |
| --- | --- | --- | --- | --- | --- | --- | --- | --- | --- | --- | --- | --- | --- | --- | --- | --- | --- | --- | --- | --- | --- |
| 1.92 | 2.77 | 9.77 | 14.79 | 3.12 | 3.92 | 5.51 | 0.89 | 3.31 | 1.58 | 0.66 | 0.2 | 8.24 | 6.8 | 4.78 | 15.11 | 6.45 | 1.66 | 11.26 | 22.01 | O=c1cc(-c2ccc(O)cc2)oc2ccc([125I])cc12 | Drug uptake (Intestine [21]): 27.28 % ID/g; Drug uptake (Spleen [22]): 1.55 % ID/g; Drug uptake (Spleen [23]): 0.56 % ID/g; Drug uptake (Spleen [24]): 0.17 % ID/g; Drug uptake (Heart [25]): 1.6 % ID/g; Drug uptake (Heart [26]): 0.53 % ID/g; Drug uptake (Heart [27]): 0.12 % ID/g; Drug uptake (Stomach [28]): 0.59 % ID/organ; Drug uptake (Stomach [29]): 1.56 % ID/organ; Drug uptake (Stomach [30]): 0.81 % ID/organ; Drug uptake (Brain [31]): 1.9 % ID/g; Drug uptake (Brain [32]): 0.52 % ID/g; Drug uptake (Brain [33]): 0.08 % ID/g |
| 2.41 | 1.87 | 8.96 | 7.99 | 3.52 | 2.7 | 4.98 | 0.68 | 4 | 1.19 | 0.4 | 0.23 | 9.01 | 3.75 | 1.88 | 6.3 | 4.51 | 1.46 | 14.39 | 22.51 | COc1ccc(-c2cc(=O)c3cc([125I])ccc3o2)cc1 | Drug uptake (Intestine [21]): 30.05 % ID/g; Drug uptake (Spleen [22]): 1.38 % ID/g; Drug uptake (Spleen [23]): 0.55 % ID/g; Drug uptake (Spleen [24]): 3.67 % ID/g; Drug uptake (Heart [25]): 2.25 % ID/g; Drug uptake (Heart [26]): 0.84 % ID/g; Drug uptake (Heart [27]): 0.47 % ID/g; Drug uptake (Stomach [28]): 0.45 % ID/organ; Drug uptake (Stomach [29]): 0.55 % ID/organ; Drug uptake (Stomach [30]): 0.31 % ID/organ; Drug uptake (Brain [31]): 2.36 % ID/g; Drug uptake (Brain [32]): 0.51 % ID/g; Drug uptake (Brain [33]): 0.17 % ID/g |
| 2.15 | 1.89 | 16.28 | 8.13 | 3.1 | 2.57 | 4.87 | 0.78 | 4.12 | 1.39 | 1.34 | 1.5 | 25.28 | 18.61 | 15.14 | 5.21 | 3.85 | 3.05 | 7.91 | 12.84 | CNc1ccc(-c2cc(=O)c3cc([125I])ccc3o2)cc1 | Drug uptake (Intestine [21]): 21.48 % ID/g; Drug uptake (Spleen [22]): 2.31 % ID/g; Drug uptake (Spleen [23]): 1.76 % ID/g; Drug uptake (Spleen [24]): 1.52 % ID/g; Drug uptake (Heart [25]): 2.66 % ID/g; Drug uptake (Heart [26]): 1.67 % ID/g; Drug uptake (Heart [27]): 1.28 % ID/g; Drug uptake (Stomach [28]): 0.87 % ID/organ; Drug uptake (Stomach [29]): 1.44 % ID/organ; Drug uptake (Stomach [30]): 1.8 % ID/organ; Drug uptake (Brain [31]): 3.68 % ID/g; Drug uptake (Brain [32]): 1.84 % ID/g; Drug uptake (Brain [33]): 1.19 % ID/g |

Reference: ChEMBL document CHEMBL1139476, “Radioiodinated flavones for in vivo imaging of beta-amyloid plaques in the brain” (J Med Chem, 2005)
